The record followed here is the RNAGym collection of RNA variant scans (doi:10.1126/science.aae0568).

This sample holds only a part of the variants without activity.

B1: tRNA (parent)
chain: GUUCCGUUGGCGUAAUGGUAACGCGUCUCCCUCCUAAGGAGAAGACUGCGGGUUCGAGUCCCGUACGGAACG

In the series the parent is B1. Briefly: yeast fitness relative to wild type (ratio to wild type); higher = fitter; tRNA-Arg(CCU), competitive growth, 37 C, YPD. In outline:
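Gene amplicons from the start population and from each of six end populations were read by 100-nucleotide paired-end sequencing. Those end populations came from pooled Saccharomyces cerevisiae strains carrying tRNA-Arg(CCU) gene variants at the native locus, competed in YPD at 37°C for 24 hours. Fitness relative to wild type was worked out from changes in genotype frequencies. Genotypes needed ≥ 100 starting reads, and estimates < 0.5 were set to 0.5.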
U8A A36G A40C U47A: the yeast fitness is at most 0.5. In the case of U8A A36G G67C, the yeast fitness was at most 0.5. Turning to U7G G41C G58C U59C, the yeast fitness was at most 0.5. On to U8A C22G G25A C27A C33U C49G, for which the yeast fitness turned out to be 0.642. The figure for U8A C11U G25C G39C C55U is at most 0.5; for U7G G63A A65G it is 0.828.

For U8A C11A, the yeast fitness was found to be 0.674. Regarding U8A A40G A42U A45U U59G G68A, the yeast fitness was at most 0.5. For the variant U8A A40U, the yeast fitness was 0.707.

As for U8A A15U C29U G38C, the yeast fitness is at most 0.5. For U8A A14G G39C, the yeast fitness is at most 0.5.

Turning to U8A C22U C49U A69C A70C, the yeast fitness was 0.545. For the variant U7G U59G A69C, the yeast fitness was at most 0.5. In the case of U8A A15U C34U U64G, the yeast fitness was at most 0.5. On to U8A A36U, for which the yeast fitness came out at 0.559. Consider U8A C22U U59A, for which the yeast fitness is at most 0.5.

With U8A A15C G18C, the yeast fitness was 0.575. U7G G25C A40U: the yeast fitness worked out at 0.556. Regarding U8A A14C C31A G41C C49A G56A G67C, the yeast fitness is at most 0.5.

In the case of U8A A40U A43U A65C, the yeast fitness was at most 0.5. Consider U8A C11U A21C G56C G68C, for which the yeast fitness is at most 0.5. With U8A A36C C62A, the yeast fitness was at most 0.5. Under U7G G23A A36U G39C stands at most 0.5; under U7G U32C C46G, 0.62.

With U8A A15U A20U G25C C29A A40C G50A, the yeast fitness is at most 0.5.

As for U7G U8A A14G, the yeast fitness came to 0.525.

Take U8A A37G A42U U54C: the yeast fitness was at most 0.5. U8A C22G U35C A70G: the yeast fitness was at most 0.5. Under U8A A40G U64C stands 0.623. Under U7G G39C stands 0.632; under U7G G39A, 0.874; under U7G G39C A42G, at most 0.5. For U8A A36U G39A C66U, the yeast fitness was at most 0.5.

As for U7G G39C A70U, the yeast fitness turned out to be 0.553. U7G U13A A42G C66G G67C: the yeast fitness was at most 0.5. Regarding U8A A14U G17A G25A, the yeast fitness was at most 0.5. As to U7G U32C A40G, the yeast fitness was found to be 0.559. Under U8A A15G G50C C55U C60G A69G stands at most 0.5. As to U7G G12C A14C A15G A37C A57U, the yeast fitness is at most 0.5. Turning to U8A A42U A43U, the yeast fitness was 0.58.

Regarding U8A A43C A65U, the yeast fitness was at most 0.5.

U7G G10C C22G: the yeast fitness was at most 0.5.

As to U8A A20C U35A G38C A69C, the yeast fitness is 0.535. As for U8A C22U A36U C49G A69C, the yeast fitness came to 0.631. Regarding U7G G41C C49G U59G G63A C66U, the yeast fitness is at most 0.5. Consider U7G U59C A69U, for which the yeast fitness worked out at 0.717.

As for U8A C11U G25A C33A A40U C61A C62U, the yeast fitness was at most 0.5. On to U7G G25C G67A, for which the yeast fitness amounted to 0.682. Take U7G G10C C29A C55U A69U: the yeast fitness came out at 0.534. Consider U8A A15C G18C C49U C62U, for which the yeast fitness was at most 0.5.

For the variant U8A A14U G17A C27U, the yeast fitness is at most 0.5. For the variant U8A C11U A43U C61A A65U, the yeast fitness is at most 0.5. For the variant U8A A37C A43U G63A, the yeast fitness worked out at 0.561. Turning to U8A A14U C22U, the yeast fitness was 0.592. As to U7G G23C C30G A36U C61U, the yeast fitness is at most 0.5.

Take U8A C11A C66U: the yeast fitness turned out to be 0.585. Consider U7G U13C A36U G50C U54C, for which the yeast fitness was at most 0.5. As to U8A A14G C24G A45C C62U, the yeast fitness was at most 0.5. In the case of U8A A14G C24G G56A, the yeast fitness was at most 0.5. The figure for U7G U26C A42U C46U C66U is at most 0.5; for U7G U26C A43G C49U it is at most 0.5.

Take U7G G39A C55U U59G G68C: the yeast fitness was at most 0.5.

Regarding U7G G38C C60G, the yeast fitness is at most 0.5.

In the case of U8A A14G A20U G63C C66G, the yeast fitness was at most 0.5. For the variant U7G G63A, the yeast fitness came to 0.888.

Turning to U8A C22U U35C, the yeast fitness is at most 0.5. Take U7G U8A U32C G51C C60U C61U C62U: the yeast fitness was 0.599.

Turning to U7G U59C, the yeast fitness came to 0.871.

Regarding U8A A14C C31A G41C G63U U64A, the yeast fitness turned out to be 0.776.

For U8A A36U C55G U59C A69C, the yeast fitness was 0.794. Under U8A A15U A21G C34A A37G stands 0.51; under U7G U26C C31A G38C, 0.561. Turning to U8A C11A C24A C29A C34U C61G, the yeast fitness was at most 0.5. For the variant U8A A43U A70G, the yeast fitness worked out at 0.532.

Turning to U8A A15U C27G A36G, the yeast fitness turned out to be 0.569. As to U8A A15G C27A G67A, the yeast fitness was at most 0.5. Take U7G G23U C27G U28G C60A: the yeast fitness was at most 0.5. As to U8A A15U A20C A45G, the yeast fitness was at most 0.5. Under U8A A36U G68C stands at most 0.5. U8A C22G G25A C27A C33U A57C G68C: the yeast fitness is at most 0.5. In the case of U7G G25A, the yeast fitness turned out to be 0.799.

Turning to U7G U13A A69U, the yeast fitness is 0.629. Regarding U8A A15C A21U, the yeast fitness is at most 0.5. With U7G G23C C24A C30G A36U C61U A65U, the yeast fitness is at most 0.5.

For the variant U8A A37C A43U, the yeast fitness was found to be 0.541.

On to U8A A36G G44A, for which the yeast fitness is 0.527. With U8A C22G G25A C27A C33U C49G A65C, the yeast fitness was found to be 0.608. U8A A20C A42U: the yeast fitness was at most 0.5. Under U7G U32C stands 0.992; under U7G U32G, 0.569. For U7G U13C A37U, the yeast fitness is at most 0.5. Regarding U7G G10C C33U C60G G67A, the yeast fitness was at most 0.5. Consider U7G U16C C30A, for which the yeast fitness is at most 0.5. For the variant U8A C11G A65G, the yeast fitness is 0.857. The figure for U7G G68A is 0.821; for U7G G67A it is 0.826; for U8A A14U it is 0.534. Consider U8A A20U G56A G67A, for which the yeast fitness was at most 0.5. Regarding U7G G38C, the yeast fitness turned out to be 0.591. For the variant U7G U28G C34U G38A, the yeast fitness was at most 0.5.

Regarding U8A C11G G56A, the yeast fitness turned out to be 0.583.

On to U7G G50C G67C, for which the yeast fitness is at most 0.5. The figure for U7G U32A C61G is at most 0.5; for U7G G41A G48A it is 0.911. Turning to U8A A15G C27A U47G G68U, the yeast fitness is at most 0.5. Take U8A A45U: the yeast fitness amounted to 0.818. As to U8A A45C, the yeast fitness was found to be 0.692. As to U7G U26G C33G U59A U64C, the yeast fitness is 0.502. With U8A C22U C34G A36U A57G A65C, the yeast fitness is at most 0.5.

U8A A21G C24A C30A A45U U47C C49A: the yeast fitness came out at 0.572. For U8A A21G C24A C30A A45U C49A A65U, the yeast fitness was at most 0.5. Under U7G G10C A43U C55U stands at most 0.5; under U8A A36G G38C G52C A57U A69U A70G, at most 0.5; under U7G G39A C66U, at most 0.5.

As for U8A A14G C24G A45C U64A, the yeast fitness is at most 0.5. As to U8A A21U C55A, the yeast fitness was at most 0.5. As to U8A A42C, the yeast fitness turned out to be 0.648.

On to U7G U8G A70U, for which the yeast fitness was at most 0.5. As for U8A C22U, the yeast fitness came out at 0.634.

In the case of U8A A15G C27A G56A, the yeast fitness was at most 0.5. U7G U8C C11G C34U G41A: the yeast fitness is 0.547. Take U8A C11U C46U G68A: the yeast fitness is at most 0.5. In the case of U7G G18C, the yeast fitness turned out to be 0.686.

As to U8A A40G C49G U54A C55A, the yeast fitness is at most 0.5.

Consider U8A A21U C27G C30A, for which the yeast fitness was at most 0.5. Under U8A A21G C24A C30A A45U C49A stands 0.765; under U8A A15C G18C C49U U64A A69U, 0.651. Take U8A A37G A43G U59A: the yeast fitness came out at 0.582. U8A A37C: the yeast fitness was 0.679.

Consider U8A A37G, for which the yeast fitness is at most 0.5. U7G U47A C61A: the yeast fitness amounted to 0.781. U8A A70C: the yeast fitness was 0.776. As to U8A A65U, the yeast fitness was determined as 0.708. Regarding U8A A65G, the yeast fitness was 0.855. For U8A A65C, the yeast fitness came out at 0.837. The figure for U8A A15C U26A C33A C61A U64A is at most 0.5. The figure for U8A C22U A36G A40C U47A is at most 0.5.

U7G U26A G63A: the yeast fitness is at most 0.5. Take U8A C11U A21C A69C: the yeast fitness is at most 0.5. The figure for U8A C11U A20G G25C G39C is at most 0.5; for U8A A40G C62A it is at most 0.5; for U8A A15U it is 0.587. Take U8A A15C: the yeast fitness was 0.631. As to U8A A15G, the yeast fitness came out at 0.665. Under U7G G56C C60U G67C stands at most 0.5. For the variant U8A A45G A65U, the yeast fitness is at most 0.5. On to U8A C11U A70C, for which the yeast fitness was determined as 0.622. In the case of U7G U32C C34G A43U, the yeast fitness was at most 0.5. U8A C11U G25A C33A A40U A69U: the yeast fitness is at most 0.5. The figure for U7G G10C C22G C55A is at most 0.5; for U8A A14C G17C C24U A45U G67C it is at most 0.5; for U7G G52A it is 0.723. For U7G G50A, the yeast fitness worked out at 0.858.

For the variant U8A A15U C27G A36G G38U, the yeast fitness was at most 0.5. In the case of U8A A43U C49U C55A, the yeast fitness was at most 0.5. The figure for U8A A14C C31A G41C C49A G56A is 0.668. The figure for U7G U32C A65G is 0.795.

For the variant U8A C22G A43U G52A U54C G56U U64C, the yeast fitness was at most 0.5.

As for U8A A42U U59A, the yeast fitness is at most 0.5. Consider U7G U28G, for which the yeast fitness is 0.635. Take U8A A37C U53C: the yeast fitness came to 0.545. In the case of U8A C11A C24U A40U, the yeast fitness is at most 0.5. With U7G G51C, the yeast fitness came to 0.644.

U7G U19C U64C: the yeast fitness is 0.954. Turning to U8A A43U, the yeast fitness came out at 0.763. Under U7G U13C A57U stands at most 0.5; under U7G U8A A14G C62U A65U, at most 0.5.
